Reference: ChEMBL document CHEMBL1165950, “Design and synthesis of new potent anticancer pyrazoles with high FLT3 kinase inhibitory selectivity” (Bioorg Med Chem, 2010)

Legend:
Format in all cases: functional
[1] = tested on: SK-MEL-2; assay: Cytotoxicity against human SK-MEL-2 cells assessed as cell growth at 10 uM; settings: read-out: Activity
Method in brief: (§1)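 NCI-60 screen: cells grown in RPMI 1640 with 5% FBS and 2 mM L-glutamine, plated at 5000–40,000 cells/well according to doubling time, and preincubated 24 h at 37 °C, 5% CO2. The single 10 µM dose (DMSO stock) was added, then incubated 48 h. Cells were TCA-fixed and stained with 0.4% SRB, read at 515 nm, and growth % calculated against time-zero and control plates.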

[2] = tested on: PC-3; assay: Cytotoxicity against human PC3 cells assessed as cell growth at 10 uM; settings: read-out: Activity; method in brief: as §1
[3] = tested on: T47D; assay: Cytotoxicity against human T47D cells assessed as cell growth at 10 uM; settings: read-out: Activity; method in brief: as §1
[4] = tested on: SN12C; assay: Cytotoxicity against human SN12C cells assessed as cell growth at 10 uM; settings: read-out: Activity; method in brief: as §1
[5] = tested on: Malme-3M; assay: Cytotoxicity against human MALME-3M cells assessed as cell growth at 10 uM; settings: read-out: Activity; method in brief: as §1
[6] = tested on: SF-295; assay: Cytotoxicity against human SF295 cells assessed as cell growth at 10 uM; settings: read-out: Activity; method in brief: as §1
[7] = tested on: SNB-19; assay: Cytotoxicity against human SNB19 cells assessed as cell growth at 10 uM; settings: read-out: Activity; method in brief: as §1
[8] = tested on: SNB-75; assay: Cytotoxicity against human SNB75 cells assessed as cell growth at 10 uM; settings: read-out: Activity; method in brief: as §1
[9] = tested on: HOP-62; assay: Cytotoxicity against human HOP62 cells assessed as cell growth at 10 uM; settings: read-out: Activity
Method in brief: (§2)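 Single-dose NCI-60 screen at 10 µM. Cells were grown in RPMI 1640 with 5% FBS and 2 mM L-glutamine, then treated for 48 h at 37 °C. Protein was measured by SRB staining with absorbance at 515 nm. Percentage growth was recorded, and inhibition percentage was calculated as 100 minus growth percentage.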

[10] = tested on: SF-268; assay: Cytotoxicity against human SF268 cells assessed as cell growth at 10 uM; settings: read-out: Activity; method in brief: as §1
[11] = tested on: NCI-H322M; assay: Cytotoxicity against human NCI-H322M cells assessed as cell growth at 10 uM; settings: read-out: Activity; method in brief: as §1
[12] = tested on: EKVX; assay: Cytotoxicity against human EKVX cells assessed as cell growth at 10 uM; settings: read-out: Activity; method in brief: as §2
[13] = tested on: NCI/ADR-RES; assay: Cytotoxicity against human NCI/ADR-RES cells assessed as cell growth at 10 uM; settings: read-out: Activity; method in brief: as §1
[14] = tested on: MOLT-4; assay: Cytotoxicity against human MOLT4 cells assessed as cell growth at 10 uM; settings: read-out: Activity; method in brief: as §1
[15] = tested on: CAKI-1; assay: Cytotoxicity against human Caki1 cells assessed as cell growth at 10 uM; settings: read-out: Activity; method in brief: as §2
[16] = tested on: LOX IMVI; assay: Cytotoxicity against human LOXIMVI cells assessed as cell growth at 10 uM; settings: read-out: Activity; method in brief: as §1
[17] = tested on: MDA-MB-435; assay: Cytotoxicity against human MDA-MB-435 cells assessed as cell growth at 10 uM; settings: read-out: Activity; method in brief: as §1
[18] = tested on: HCT-116; assay: Cytotoxicity against human HCT116 cells assessed as cell growth at 10 uM; settings: read-out: Activity; method in brief: as §2
[19] = Cytotoxicity against human […] cells assessed as cell growth at 10 uM; settings: read-out: Activity; method in brief: as §1
[20] = tested on: K562; assay: Cytotoxicity against human K562 cells assessed as cell growth at 10 uM; settings: read-out: Activity; method in brief: as §2
[21] = tested on: MDA-MB-468; assay: Cytotoxicity against human MDA-MB-468 cells assessed as cell growth at 10 uM; settings: read-out: Activity; method in brief: as §1
[22] = tested on: SK-OV-3; assay: Cytotoxicity against human SKOV3 cells assessed as cell growth at 10 uM; settings: read-out: Activity; method in brief: as §1
[23] = tested on: HCC 2998; assay: Cytotoxicity against human HCC2998 cells assessed as cell growth at 10 uM; settings: read-out: Activity; method in brief: as §2
[24] = tested on: KM12; assay: Cytotoxicity against human KM12 cells assessed as cell growth at 10 uM; settings: read-out: Activity; method in brief: as §1
[25] = tested on: HCT-15; assay: Cytotoxicity against human HCT15 cells assessed as cell growth at 10 uM; settings: read-out: Activity; method in brief: as §2
[26] = tested on: CCRF-CEM; assay: Cytotoxicity against human CCRF-CEM cells assessed as cell growth at 10 uM; settings: read-out: Activity; method in brief: as §2
[27] = tested on: TK-10; assay: Cytotoxicity against human TK10 cells assessed as cell growth at 10 uM; settings: read-out: Activity; method in brief: as §1
[28] = Growth inhibition of human NCI60 cells at 10 uM after 48 hrs by sulforhodamine B assay relative to control; settings: NCI60, 48 h, read-out: GI
Method in brief: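 Single-dose NCI screen at 10 µM across the 60-line panel, 48 h exposure at 37 °C after a 24 h preincubation. Adherent cells were fixed with cold TCA and stained with 0.4% SRB, and absorbance was read at 515 nm. Inhibition % was taken as 100 minus growth %, and the mean across all lines was reported.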

[29] = tested on: IGROV-1; assay: Cytotoxicity against human IGROV1 cells assessed as cell growth at 10 uM; settings: read-out: Activity; method in brief: as §2
[30] = tested on: A549; assay: Cytotoxicity against human A549 cells assessed as cell growth at 10 uM; settings: read-out: Activity; method in brief: as §2

## Cc1cc(O)cc(-c2nn(CC#N)cc2-c2ccnc(-c3ccccc3)c2)c1
[1]
  growth at 10 µM: 86.1%
[2]
  growth at 10 µM: 88.7%
[3]
  growth at 10 µM: 59.2%
[4]
  growth at 10 µM: 77.6%
[5]
  growth at 10 µM: 133%
[6]
  growth at 10 µM: 99.2%
[7]
  growth at 10 µM: 87%
[8]
  growth at 10 µM: 43.2%
[9]
  growth at 10 µM: 92.7%
[10]
  growth at 10 µM: 99.6%
[11]
  growth at 10 µM: 116%
[12]
  growth at 10 µM: 101%
[13]
  growth at 10 µM: 66.7%
[14]
  growth at 10 µM: 71%
[15]
  growth at 10 µM: 82.4%
[16]
  growth at 10 µM: 95.6%
[17]
  growth at 10 µM: 97.8%
[18]
  growth at 10 µM: 59.1%
[19]
  growth at 10 µM: 84.5%
[20]
  growth at 10 µM: 71.5%
[21]
  growth at 10 µM: 61.8%
[22]
  growth at 10 µM: 84.6%
[23]
  growth at 10 µM: 89.2%
[24]
  growth at 10 µM: 97.2%
[25]
  growth at 10 µM: 54%
[26]
  growth at 10 µM: 85.8%
[27]
  growth at 10 µM: 84.2%
[28]
  inhibition of growth at 10 µM: 16.4%
[29]
  growth at 10 µM: 72%
[30]
  growth at 10 µM: 85.5%
